According to ChEMBL document CHEMBL3804761, “Synthesis of a stable and orally bioavailable englerin analogue” (Bioorg Med Chem Lett, 2016):

What was measured:
Type in all cases: functional
[1] = Growth inhibition of human SF539 cells assessed as cell growth at 10 uM incubated for 48 hrs by sulforhodamine B assay relative to control; details: SF-539, 48 h, read-out: Activity
Method in brief: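 Single-dose screen in the NCI 60-cell-line panel at one final concentration of 10 µM. Two-day drug exposure with a sulforhodamine B endpoint. Values are growth percent for each cell line.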

SK-MEL-28 = experiment: Growth inhibition of human SK-MEL-28 cells assessed as cell growth at 10 uM incubated for 48 hrs by sulforhodamine B assay relative to control; details: SK-MEL-28, 48 h, read-out: Activity
Method in brief: (§1)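 Run in the standard NCI 60-cell-line screen. Cells were exposed to drug for two days, and the read-out was sulforhodamine B staining. Compound was tested at a single final concentration of 10 µM in every line, and results are reported as growth percent.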

SK-MEL-5 [2] = experiment: Growth inhibition of human SK-MEL-5 cells assessed as cell growth at 10 uM incubated for 48 hrs by sulforhodamine B assay relative to control; details: SK-MEL-5, 48 h, read-out: Activity; method in brief: as §1
[3] = Growth inhibition of human UACC62 cells assessed as cell growth at 10 uM incubated for 48 hrs by sulforhodamine B assay relative to control; details: UACC-62, 48 h, read-out: Activity
Method in brief: (§2)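 NCI 60-cell line standard protocol, one-dose screen: single final concentration 10 µM, 2-day drug exposure, sulforhodamine B (SRB) endpoint; read-out is growth percent relative to untreated control.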

[4] = Growth inhibition of human SKOV3 cells assessed as cell growth at 10 uM incubated for 48 hrs by sulforhodamine B assay relative to control; details: SK-OV-3, 48 h, read-out: Activity; method in brief: as §1
SN12C = experiment: Growth inhibition of human SN12C cells assessed as cell growth at 10 uM incubated for 48 hrs by sulforhodamine B assay relative to control; details: read-out: Activity; method in brief: as §1
[5] = Growth inhibition of human UO31 cells assessed as cell growth at 10 uM incubated for 48 hrs by sulforhodamine B assay relative to control; details: UO-31, 48 h, read-out: Activity; method in brief: as §2
T47D = experiment: Growth inhibition of human T47D cells assessed as cell growth at 10 uM incubated for 48 hrs by sulforhodamine B assay relative to control; details: read-out: Activity; method in brief: as §2
CCRF-CEM = experiment: Growth inhibition of human CCRF-CEM cells incubated for 48 hrs by sulforhodamine B assay; details: for CC50: read-out: pLC50 (the source's name) (converted); for TGI: read-out: pTGI (converted)
Method in brief: (§3)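 NCI 60-cell-line panel, standard protocol. Cells exposed to compound for two days, growth read by sulforhodamine B staining. Tested at five 10-fold dilutions, top concentration 100 µM, to give dose-response curves.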

[6] = Growth inhibition of human MOLT4 cells incubated for 48 hrs by sulforhodamine B assay; details: MOLT-4, 48 h; for TGI: read-out: pTGI (converted); method in brief: as §3
[7] = Growth inhibition of human HOP62 cells incubated for 48 hrs by sulforhodamine B assay; details: HOP-62, 48 h; for TGI: read-out: pTGI (converted); method in brief: as §3
[8] = Growth inhibition of human HOP92 cells incubated for 48 hrs by sulforhodamine B assay; details: HOP-92, 48 h; method in brief: as §3
NCI-H226 [9] = experiment: Growth inhibition of human NCI-H226 cells incubated for 48 hrs by sulforhodamine B assay; details: NCI-H226, 48 h; for TGI: read-out: pTGI (converted); method in brief: as §3
NCI-H322M = experiment: Growth inhibition of human NCI-H322M cells incubated for 48 hrs by sulforhodamine B assay; details: for TGI: read-out: pTGI (converted); method in brief: as §3
NCI-H522 [10] = experiment: Growth inhibition of human NCI-H522 cells incubated for 48 hrs by sulforhodamine B assay; details: NCI-H522, 48 h; for TGI: read-out: pTGI (converted); method in brief: as §3
[11] = Growth inhibition of human SNB19 cells incubated for 48 hrs by sulforhodamine B assay; details: SNB-19, 48 h; for CC50: read-out: pLC50 (the source's name) (converted); for TGI: read-out: pTGI (converted)
Method in brief: (§4)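 Tested in the standard NCI 60-cell-line protocol with two-day drug exposure and a sulforhodamine B endpoint. Compounds were first screened at a single final concentration of 10 µM, reported as growth percent. They were then run as five 10-fold dilutions starting from a high concentration of 100 µM to give dose-response curves.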

SK-MEL-5 [12] = experiment: Growth inhibition of human SK-MEL-5 cells incubated for 48 hrs by sulforhodamine B assay; details: SK-MEL-5, 48 h; for TGI: read-out: pTGI (converted); method in brief: as §3
[13] = Growth inhibition of human OVCAR4 cells incubated for 48 hrs by sulforhodamine B assay; details: OVCAR-4, 48 h; for TGI: read-out: pTGI (converted); method in brief: as §3
[14] = Growth inhibition of human SKOV3 cells incubated for 48 hrs by sulforhodamine B assay; details: SK-OV-3, 48 h; for TGI: read-out: pTGI (converted); method in brief: as §4
A498 = experiment: Growth inhibition of human A498 cells incubated for 48 hrs by sulforhodamine B assay; details: A498, 48 h; for TGI: read-out: pTGI (converted)
[15] = Growth inhibition of human TK10 cells incubated for 48 hrs by sulforhodamine B assay; details: TK-10, 48 h; for CC50: read-out: pLC50 (the source's name) (converted); for TGI: read-out: pTGI (converted); method in brief: as §4
[16] = Growth inhibition of human UO31 cells incubated for 48 hrs by sulforhodamine B assay; details: UO-31, 48 h; for CC50: read-out: pLC50 (the source's name) (converted); for TGI: read-out: pTGI (converted); method in brief: as §4
[17] = Growth inhibition of human PC3 cells incubated for 48 hrs by sulforhodamine B assay; details: PC-3, 48 h; for CC50: read-out: pLC50 (the source's name) (converted); for TGI: read-out: pTGI (converted); method in brief: as §3
A549 = experiment: Growth inhibition of human A549/ATCC cells assessed as cell growth at 10 uM incubated for 48 hrs by sulforhodamine B assay relative to control; details: A549, 48 h, read-out: Activity; method in brief: as §1
NCI-H226 [18] = experiment: Growth inhibition of human NCI-H226 cells assessed as cell growth at 10 uM incubated for 48 hrs by sulforhodamine B assay relative to control; details: NCI-H226, 48 h, read-out: Activity; method in brief: as §1
NCI-H460 = experiment: Growth inhibition of human NCI-H460 cells assessed as cell growth at 10 uM incubated for 48 hrs by sulforhodamine B assay relative to control; details: NCI-H460, 48 h, read-out: Activity; method in brief: as §1
NCI-H522 [19] = experiment: Growth inhibition of human NCI-H522 cells assessed as cell growth at 10 uM incubated for 48 hrs by sulforhodamine B assay relative to control; details: NCI-H522, 48 h, read-out: Activity; method in brief: as §1
[20] = Growth inhibition of human RXF393 cells incubated for 48 hrs by sulforhodamine B assay; details: RXF 393, 48 h
Method in brief: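 Run in the NCI 60-cell-line protocol, with 2-day drug exposure and sulforhodamine B read-out. Dose-response testing used five 10-fold dilutions starting from a high concentration of 100 µM.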

C/C(=C\C(=O)O[C@H]1[C@@H]2[C@H](C)CC[C@H]2[C@]2(C)O[C@@]1(C(C)C)C[C@H]2NC(=O)CO)c1ccccc1
growth at 10 µM [1]: 91.2%
growth at 10 µM (SK-MEL-28): 118%
growth at 10 µM (SK-MEL-5 [2]): 101%
growth at 10 µM [3]: 102%
growth at 10 µM [4]: 110%
growth at 10 µM (SN12C): 84.6%
growth at 10 µM [5]: 17.5%
growth at 10 µM (T47D): 89.3%
GI50 (CCRF-CEM): 25.1 µM
CC50 (CCRF-CEM): > 100 µM
TGI (CCRF-CEM): 77.6 µM
GI50 [6]: 25.7 µM
LC50 [6]: > 100 µM
TGI [6]: 81.3 µM
GI50 [7]: 43.7 µM
LC50 [7]: > 100 µM
TGI [7]: > 100 µM
GI50 [8]: 21.9 µM
LC50 [8]: > 100 µM
TGI ([8]; read-out: pTGI (converted)): 81.3 µM
GI50 (NCI-H226 [9]): 61.7 µM
LC50 (NCI-H226 [9]): > 100 µM
TGI (NCI-H226 [9]): > 100 µM
GI50 (NCI-H322M): > 100 µM
LC50 (NCI-H322M): > 100 µM
TGI (NCI-H322M): > 100 µM
GI50 (NCI-H522 [10]): 27.5 µM
LC50 (NCI-H522 [10]): > 100 µM
TGI (NCI-H522 [10]): 81.3 µM
GI50 [11]: 74.1 µM
CC50 [11]: > 100 µM
TGI [11]: > 100 µM
GI50 (SK-MEL-5 [12]): 19.5 µM
LC50 (SK-MEL-5 [12]): 95.5 µM
TGI (SK-MEL-5 [12]): 43.7 µM
GI50 [13]: 35.5 µM
LC50 (concentration killing 50% of cells) [13]: > 100 µM
TGI [13]: > 100 µM
GI50 [14]: 30.2 µM
LC50 [14]: > 100 µM
TGI [14]: > 100 µM
LC50 (A498): 23.4 µM
GI50 (A498; read-out: GI50): 1.15 µM
GI50 (A498; read-out: pGI50 (converted)): 1.15 µM
TGI (A498): 4.27 µM
GI50 [15]: 83.2 µM
CC50 [15]: > 100 µM
TGI [15]: > 100 µM
GI50 [16]: 3.02 µM
CC50 [16]: > 100 µM
TGI [16]: 12 µM
GI50 [17]: 18.6 µM
CC50 [17]: > 100 µM
TGI [17]: > 100 µM
growth at 10 µM (A549): 84.1%
growth at 10 µM (NCI-H226 [18]): 90.7%
growth at 10 µM (NCI-H460): 106%
growth at 10 µM (NCI-H522 [19]): 92.5%

CC(C)[C@@]12C[C@@H](NC(=O)CO)[C@@](C)(O1)[C@@H]1CC[C@@H](C)[C@H]1[C@@H]2OC(=O)/C=C/C1CCCCC1
growth at 10 µM (SK-MEL-28): 98.9%
growth at 10 µM (SK-MEL-5 [2]): 99.3%
growth at 10 µM [3]: 101%
growth at 10 µM [4]: 103%
growth at 10 µM (SN12C): 86.7%
growth at 10 µM [5]: 95.1%
growth at 10 µM (T47D): 102%
GI50 (CCRF-CEM): > 44.7 µM
CC50 (CCRF-CEM): > 44.7 µM
TGI (CCRF-CEM): > 44.7 µM
GI50 [6]: > 44.7 µM
LC50 [6]: > 44.7 µM
TGI [6]: > 44.7 µM
GI50 [7]: > 44.7 µM
LC50 [7]: > 44.7 µM
TGI [7]: > 44.7 µM
GI50 (NCI-H226 [9]): > 44.7 µM
LC50 (NCI-H226 [9]): > 44.7 µM
TGI (NCI-H226 [9]): > 44.7 µM
GI50 (NCI-H322M): > 44.7 µM
LC50 (NCI-H322M): > 44.7 µM
TGI (NCI-H322M): > 44.7 µM
GI50 (NCI-H522 [10]): > 44.7 µM
LC50 (NCI-H522 [10]): > 44.7 µM
TGI (NCI-H522 [10]): > 44.7 µM
GI50 [11]: > 44.7 µM
CC50 [11]: > 44.7 µM
TGI [11]: > 44.7 µM
GI50 (SK-MEL-5 [12]): > 44.7 µM
LC50 (SK-MEL-5 [12]): > 44.7 µM
TGI (SK-MEL-5 [12]): > 44.7 µM
GI50 [13]: > 44.7 µM
LC50 (concentration killing 50% of cells) [13]: > 44.7 µM
TGI [13]: > 44.7 µM
GI50 [14]: > 44.7 µM
LC50 [14]: > 44.7 µM
TGI [14]: > 44.7 µM
LC50 (A498): > 44.7 µM
GI50 (A498; read-out: GI50): 5.62 µM
GI50 (A498; read-out: pGI50 (converted)): 5.62 µM
TGI (A498): 21.4 µM
GI50 [20]: 13.8 µM
CC50 ([20]; read-out: pLC50 (the source's name) (converted)): > 44.7 µM
TGI ([20]; read-out: pTGI (converted)): > 44.7 µM
GI50 [15]: > 44.7 µM
CC50 [15]: > 44.7 µM
TGI [15]: > 44.7 µM
GI50 [16]: 10 µM
CC50 [16]: > 44.7 µM
TGI [16]: 30.2 µM
GI50 [17]: > 44.7 µM
CC50 [17]: > 44.7 µM
TGI [17]: > 44.7 µM
growth at 10 µM (A549): 92%
growth at 10 µM (NCI-H226 [18]): 96.2%
growth at 10 µM (NCI-H460): 103%
growth at 10 µM (NCI-H522 [19]): 88.8%
